# Data from ChEMBL document CHEMBL1142652, “5-(2-aminoethyl)dibenzo[c,h][1,6]naphthyridin-6-ones: variation of n-alkyl substituents modulates sensitivity to efflux transporters associated with multidrug resistance” (J Med Chem, 2005).
# Key:
# [1] = Inhibitory concentration against camptothecin-resistant variant of P388 cell line was determined; assay type: functional, cell-based, Mus musculus
# Summary of the method: (§1)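 MTT microtiter tetrazolium assay. Cells exposed continuously for 4 days to varying drug concentrations, MTT read at the end of day 4. An untreated control ran in each assay. IC50 taken; each assay done at least twice in six replicate wells. Sources: RPMI 8402 human lymphoblasts and CPT-resistant CPT-K5; P388 mouse leukemia and CPT-resistant TOP1-deficient P388/CPT45; KB3-1 with KBV-1 (MDR1) and KBH5.0 (BCRP, selected stepwise against Hoechst 33342).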
# RPMI 8402 [2] = test: Inhibitory concentration against lymphoblast RPMI 8402 cell line was determined; assay type: functional, cell-based; details: Homo sapiens; summary of the method: as §1
# P388 = test: Inhibitory concentration against P388 cell line in mouse leukemia was determine; assay type: functional, cell-based; summary of the method: as §1
# RPMI 8402 [3] = test: Cytotoxicity against camptothecin-resistant RPMI 8402; assay type: functional, cell-based; details: Homo sapiens; summary of the method: as §1
# [4] = target: T1, DNA topoisomerase 1 (Homo sapiens) (UniProt P11387); test: Relative topoisomerase I-mediated plasmid DNA cleavage compared to topotecan; assay type: functional
# T1 sequence (whole entry): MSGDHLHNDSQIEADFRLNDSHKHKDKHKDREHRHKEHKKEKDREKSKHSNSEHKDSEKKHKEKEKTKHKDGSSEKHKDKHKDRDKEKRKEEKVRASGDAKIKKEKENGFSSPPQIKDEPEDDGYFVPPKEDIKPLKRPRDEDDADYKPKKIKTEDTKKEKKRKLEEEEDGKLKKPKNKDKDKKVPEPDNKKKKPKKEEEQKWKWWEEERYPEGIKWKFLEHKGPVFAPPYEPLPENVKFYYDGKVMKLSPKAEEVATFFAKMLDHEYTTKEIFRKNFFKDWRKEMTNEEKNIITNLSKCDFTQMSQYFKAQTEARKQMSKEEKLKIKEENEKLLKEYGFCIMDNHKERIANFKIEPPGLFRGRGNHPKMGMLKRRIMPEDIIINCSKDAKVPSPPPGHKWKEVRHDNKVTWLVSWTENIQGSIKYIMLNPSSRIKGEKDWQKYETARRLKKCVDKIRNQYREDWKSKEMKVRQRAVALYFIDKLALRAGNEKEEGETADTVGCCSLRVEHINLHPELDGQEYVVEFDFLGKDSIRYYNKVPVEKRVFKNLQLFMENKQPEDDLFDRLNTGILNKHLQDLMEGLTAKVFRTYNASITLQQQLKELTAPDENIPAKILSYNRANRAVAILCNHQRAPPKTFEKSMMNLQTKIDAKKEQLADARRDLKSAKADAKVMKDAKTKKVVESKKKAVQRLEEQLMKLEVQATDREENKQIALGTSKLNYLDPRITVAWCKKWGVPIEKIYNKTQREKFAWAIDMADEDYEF
# Summary of the method: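 Recombinant human topoisomerase I (T7-expressed in E. coli as a fusion protein). End-labeled plasmid YepG, CsCl-purified, incubated with drug and enzyme 30 min at 37 °C. Gel autoradiograms, typically 24 h exposure. Value is REC: concentration relative to topotecan (set at 1.0) that gives the same cleavage.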
# KB 3-1 [5] = test: Inhibitory concentration against KB3-1 cell line was determined; assay type: functional, cell-based; details: Homo sapiens; summary of the method: as §1
# KB 3-1 [6] = test: Inhibitory concentration against KBH5.0 cells overexpress BCRP; assay type: functional, cell-based; details: Homo sapiens, KBH5.0 cell; summary of the method: as §1
# [7] = Inhibitory concentration against KB/V-1 cells overexpress MDR1; assay type: functional, cell-based; details: Homo sapiens; summary of the method: as §1
Compound,IC50 [1] [nM],IC50 (RPMI 8402 [2]) [nM],IC50 (P388) [nM],IC50 (RPMI 8402 [3]) [nM],Activity [4],IC50 (KB 3-1 [5]) [nM],IC50 (KB 3-1 [6]) [nM],IC50 [7] [nM]
COc1cc2c(=O)n(CCNC(C)C)c3c4cc5c(cc4ncc3c2cc1OC)OCO5,30,3,1,180,0.3,5,6,5
COc1cc2c(=O)n(CCN(Cc3ccccc3)C(C)C)c3c4cc5c(cc4ncc3c2cc1OC)OCO5,650,300,230,5900,7.4,800,500,4000
COc1cc2c(=O)n(CCNC(C)(C)C)c3c4cc5c(cc4ncc3c2cc1OC)OCO5,37,2,2,220,0.1,3,6,16
COc1cc2c(=O)n(CCN(Cc3ccccc3)C(C)(C)C)c3c4cc5c(cc4ncc3c2cc1OC)OCO5,1850,850,200,5750,> 1000,190,500,2500
CCN(CCn1c(=O)c2cc(OC)c(OC)cc2c2cnc3cc4c(cc3c21)OCO4)Cc1ccccc1,360,77,50,7500,12.3,180,330,400
COc1cc2c(=O)n(CCN3CCN(Cc4ccccc4)CC3)c3c4cc5c(cc4ncc3c2cc1OC)OCO5,200,400,250,700,1000,500,750,700
CC[C@@]1(O)C(=O)OCc2c1cc1n(c2=O)Cc2cc3c(CN(C)C)c(O)ccc3nc2-1 [TOPOTECAN],> 10000,21,–,> 10000,–,–,440,–
COc1cc2c(=O)n(CCN3CCNCC3)c3c4cc5c(cc4ncc3c2cc1OC)OCO5,300,90,60,2700,4.3,100,530,1900
COc1cc2c(=O)n(CCNCc3ccccc3)c3c4cc5c(cc4ncc3c2cc1OC)OCO5,180,16,16,280,0.5,6,10,35
COc1cc2c(=O)n(CCN3CCC(C)CC3)c3c4cc5c(cc4ncc3c2cc1OC)OCO5,190,30,14,450,> 100,30,40,50
COc1cc2c(=O)n(CCN)c3c4cc5c(cc4ncc3c2cc1OC)OCO5,27,4,3,250,0.02,5,12,15
COc1cc2c(=O)n(CCN(Cc3ccccc3)Cc3ccccc3)c3c4cc5c(cc4ncc3c2cc1OC)OCO5,500,380,250,1950,15,300,300,360
CNCCn1c(=O)c2cc(OC)c(OC)cc2c2cnc3cc4c(cc3c21)OCO4 [GENZ-644282],70,0.3,0.3,250,0.1 µM,0.4,0.5,22
COc1cc2c(=O)n(CCN(C)C)c3c4cc5c(cc4ncc3c2cc1OC)OCO5,230,–,–,–,0.3,–,6,–
COc1cc2c(=O)n(CCN(C)C(C)C)c3c4cc5c(cc4ncc3c2cc1OC)OCO5,71,8,6,630,0.03,3,4,3
CCNCCn1c(=O)c2cc(OC)c(OC)cc2c2cnc3cc4c(cc3c21)OCO4,30,2,0.7,170,0.1,1,5,16
CCN(CC)CCn1c(=O)c2cc(OC)c(OC)cc2c2cnc3cc4c(cc3c21)OCO4,150,6,4,850,1.4,4,5,15
COc1cc2c(=O)n(CCN3CCCC3)c3c4cc5c(cc4ncc3c2cc1OC)OCO5,60,3,6,390,0.3,3,4,8
COc1cc2c(=O)n(CCN3CCN(C)CC3)c3c4cc5c(cc4ncc3c2cc1OC)OCO5,650,300,230,5900,1000,500,400,2500
COc1cc2c(=O)n(CCN3CCCCC3)c3c4cc5c(cc4ncc3c2cc1OC)OCO5,50,7,6,400,0.6,4,9,13
COc1cc2c(=O)n(CCN(C)Cc3ccccc3)c3c4cc5c(cc4ncc3c2cc1OC)OCO5,450,53,38,2000,15.8,50,150,300
CCN(CCn1c(=O)c2cc(OC)c(OC)cc2c2cnc3cc4c(cc3c21)OCO4)C(C)C,120,5,4,310,0.17,3,8,21
COc1cc2c(=O)n(CCN(C(C)C)C(C)C)c3c4cc5c(cc4ncc3c2cc1OC)OCO5,200,8,6,600,4.7,5,40,40
